Measured values published in ChEMBL document CHEMBL5214977, “Discovery and Optimization of Quinoline Analogues as Novel Potent Antivirals against Enterovirus D68” (J Med Chem, 2022).
Activity calls are given as the source filed them. The calls are words filed in the database; no cut-off is given here.

Legend:
RD = assay: Cytotoxicity against human RD cells assessed as inhibition of cell viability by measuring ATP level incubated for 72 hrs by cell titer-glo luminescent cell viability assay; assay type: functional
Procedure, shortened: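 Uninfected RD cells seeded at 1.5 × 10^4/well and grown 24 h, then exposed to compound in 3-fold dilutions (0.01–200 μM), with DMSO as cell control. ATP read by CellTiter-Glo luminescence after 72 h; CC50 is the 50% cytotoxic concentration.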

enterovirus D68 [1] = assay: Antiviral activity against Enterovirus-D68 STL-2014-12 infected in human RD cells assessed as reduction in virus induced cytopathic effect by measuring ATP level incubated for 72 hrs by cell titer-glo luminescent cell viability assay; assay type: functional, organism-based; settings: Enterovirus D, STL-2014-12, RD, 72 h
Procedure, shortened: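 RD cells seeded at 1.5 × 10^4/well and grown 24 h, then given 100 TCID50 virus plus compound in 3-fold dilutions (0.01–200 μM). DMSO control. Incubated 37 °C for 72 h; ATP read by CellTiter-Glo luminescence and normalized to uninfected and infected controls. EC50 is the concentration giving 50% CPE reduction. Strains: STL-2014-12, US/KY/14-18953, US/MO/14-18947, Fermon.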

[2] = Selectivity index, ratio of CC50 for human RD cells to EC50 for Enterovirus-D68 STL-2014-12 infected in human RD cells to; assay type: toxicity, cell-based; settings: for selectivity ratio: RD cells, read-out: Ratio CC50/EC50
Procedure, shortened: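 EC50 came from a CPE reduction assay. RD cells (1.5 × 10^4 per well, grown 24 h) were infected with 100 TCID50 of the named strain and given 3-fold dilutions from 0.01 to 200 μM. After 72 h at 37 °C, ATP was read by CellTiter-Glo and normalized to infected and uninfected controls. CC50 came from uninfected cells under the same dilutions, 72 h and ATP readout. SI = CC50/EC50.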

enterovirus D68 [3] = assay: Antiviral activity against Enterovirus D68 infected in human RD cells assessed as inhibition of VP1 expression level incubated for 12 hrs by Hoechst 33342 staining based immunofluorescence assay; assay type: functional, organism-based; settings: dose 0.1-10 µM, DDE = dose-dependent effect
Procedure, shortened: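 RD cells were infected with EV-D68 at MOI 1 together with compound for 12 h. Cells were fixed in 4% formaldehyde for 30 min and permeabilized in 0.1% Triton X-100 for 30 min, then blocked with 5% bovine serum. Staining used rabbit anti-VP1 with an Alexa-546 secondary and 1 μM Hoechst33342 nuclear stain, imaged by fluorescence microscopy.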

enterovirus D68 [4] = assay: Antiviral activity against Enterovirus D68 infected in human RD cells assessed as inhibition of VP1 expression level incubated for 1.5 hrs by Western blot analysis; assay type: functional, organism-based; settings: dose 0.1-10 µM, DDE = dose-dependent effect
Procedure, shortened: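 RD cells (8.0 × 10^4 per well) were grown for 24 h, then infected with EV-D68 at MOI 0.01 for 1.5 h with gradient-diluted compound or DMSO. Lysates were made at 12 hpi in RIPA buffer and run on 10% SDS-PAGE. Blots were probed with anti-EV-D68 VP1 and anti-tubulin antibodies, with HRP secondary and ECL detection.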

enterovirus D68 [5] = assay: Antiviral activity against Enterovirus D68 infected in human RD cells assessed as inhibition of viral replication at 1 uM incubated for 1.5 hrs by crystal violet staining based plaque formation assay; assay type: functional, organism-based
Procedure, shortened: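 Overnight RD monolayers received serially diluted virus stock plus compound for 1.5 h. Supernatant was removed and cells were overlaid with 2× DMEM containing 2% low-melting agarose. At 72 hpi cells were fixed with 4% paraformaldehyde for 4 h at room temperature and stained with 1% crystal violet to count plaques.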

enterovirus D68 [6] = assay: Antiviral activity against Enterovirus-D68 infected in human HeLa cells assessed as reduction in virus induced cytopathic effect incubated for […] by plaque reduction assay; assay type: functional, organism-based; settings: Enterovirus D

| SMILES | CC50 (RD) | EC50 (enterovirus D68 [1]) | selectivity ratio [2] | Activity (enterovirus D68 [3]) | Activity (enterovirus D68 [4]) | Activity (enterovirus D68 [5]) | EC50 (enterovirus D68 [6]) | Ratio CC50/EC50 [2] |
| --- | --- | --- | --- | --- | --- | --- | --- | --- |
| CCc1nc(-c2cnc3ccc(-c4ccccc4N)cc3c2)no1 | 2350 nM | 2350 nM | 9 |  |  |  |  |  |
| CCc1nc(-c2cnc3ccc(-c4ccc(N)cc4)cc3c2)no1 [listing 1 of 2 here] |  |  |  | Dde | Dde | Active |  |  |
| FC(F)(F)c1nc(-c2cnc3ccc(-c4ccc(N5CCOCC5)cc4)cc3c2)no1 | > 22200 nM | 33900 nM | > 1 |  |  |  |  |  |
| CCOC(=O)c1cnc2ccc(-c3ccccc3)cc2c1 | > 7400 nM | 900 nM | > 8 |  |  |  |  |  |
| CCc1nc(-c2cnc3ccc(-c4ccc(OC)cc4)cc3c2)no1 | > 2500 nM | 190 nM | > 13 |  |  |  |  |  |
| CCOC(=O)c1ccc(OCCC2CCN(c3ccc(C)nn3)CC2)cc1 [PIRODAVIR] |  |  |  |  |  |  | 1610 nM |  |
| CCCc1ccc(-c2ccc3ncc(-c4noc(C)n4)cc3c2)cc1 | > 7400 nM | 780 nM | > 10 |  |  |  |  |  |
| CCc1nc(-c2cnc3ccc(-c4ccccc4)cc3c2)no1 | > 7400 nM | 170 nM | > 44 |  |  |  |  |  |
| CCc1nc(-c2cnc3ccc(-c4ccc(N)c(Cl)c4)cc3c2)no1 | > 7400 nM | 610 nM | > 12 |  |  |  |  |  |
| Cc1nc(-c2cnc3ccc(-c4ccc(N)nc4)cc3c2)no1 | > 7400 nM | 510 nM | > 15 |  |  |  |  |  |
| FC(F)(F)c1nc(-c2cnc3ccc(-c4ccc(Cl)cc4)cc3c2)no1 | > 200000 nM | 24300 nM | > 8 |  |  |  |  |  |
| CCc1nc(-c2cnc3ccc(-c4ccc(NC(C)=O)cc4)cc3c2)no1 | > 7400 nM | 330 nM | > 22 |  |  |  |  |  |
| CCCCc1nc(-c2cnc3ccc(-c4ccc(N)cc4)cc3c2)no1 | > 2500 nM | 710 nM | > 3 |  |  |  |  |  |
| CCc1nc(-c2cnc3ccc(-c4ccc(Cl)cc4)cc3c2)no1 | > 22200 nM | 3020 nM | > 7 |  |  |  |  |  |
| Cc1nc(-c2cnc3ccc(-c4ccc(O)cc4)cc3c2)no1 | > 2500 nM | 460 nM | > 5 |  |  |  |  |  |
| CCc1nc(-c2cnc3ccc(-c4ccc(N)cc4)cc3c2)no1 [listing 2 of 2 here] | > 2500 nM | 100 nM |  |  |  |  |  | > 25 |
| CCc1ccc(-c2ccc3ncc(-c4noc(CC)n4)cc3c2)cc1 | > 22200 nM | 590 nM | > 38 |  |  |  |  |  |
| Nc1ccc(-c2ccc3ncc(-c4noc(C(F)(F)F)n4)cc3c2)cn1 | > 2500 nM | 180 nM | > 14 |  |  |  |  |  |
| CCc1nc(-c2cnc3ccc(-c4cccc(N)c4)cc3c2)no1 | > 7400 nM | 170 nM | > 44 |  |  |  |  |  |
| CCCCc1ccc(-c2ccc3ncc(-c4noc(C(F)(F)F)n4)cc3c2)cc1 | > 7400 nM | 190 nM | > 39 |  |  |  |  |  |
| CCCc1ccc(-c2ccc3ncc(C(=O)OCC)cc3c2)cc1 | > 7400 nM | 1290 nM | > 6 |  |  |  |  |  |
| CCc1nc(-c2cnc3ccc(-c4ccc(N)nc4)cc3c2)no1 | > 66700 nM | 120 nM | > 555 |  |  |  |  |  |
| Cc1nc(-c2cnc3ccc(-c4ccc(N)cc4)cc3c2)no1 | > 2500 nM | 280 nM | > 9 |  |  |  |  |  |
| CCCc1nc(-c2cnc3ccc(-c4ccc(N)cc4)cc3c2)no1 | > 800 nM | 410 nM | > 2 |  |  |  |  |  |
